# ChEMBL document CHEMBL3526106, “Cytochrome P450 regulation by α-tocopherol in Pxr-null and PXR-humanized mice” (Drug Metab Dispos, 2013)
# Tests used:
# Parameters in all cases: dose 500 mg/kg
# [1] = tested on: Mus musculus; assay: Effect on Ugt1a7c gene expression in male PXR-humanized mouse liver at 500 mg/kg for 7 to 14 days dosed through vitamin E-deficient base diet by qPCR method; type: ADME, organism-based; settings: in vivo, po
# Outline: (§1)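 Male mice on vitamin E deficient diet, switched at eight weeks to the same diet with 500 mg/kg DL-α-tocopheryl acetate (controls kept deficient); killed at nine or 10 weeks, livers flash frozen. Hepatic mRNA by SYBR Green qPCR with 25 ng cDNA and 150 nM primers, triplicate reactions; comparative threshold cycle method against β-actin, fold change versus deficient diet; mean ± SEM, two-tailed t-test.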
# [2] = tested on: Mus musculus; assay: Effect on Ugt1a9 gene expression in wild type mouse liver at 500 mg/kg for 7 to 14 days dosed through vitamin E-deficient base diet by qPCR method; type: ADME, organism-based; settings: in vivo, po; outline: as §1
# [3] = tested on: Mus musculus; assay: Effect on Ugt1a9 gene expression in male PXR null mouse liver at 500 mg/kg for 7 to 14 days dosed through vitamin E-deficient base diet by qPCR method; type: ADME, organism-based; settings: in vivo, po; outline: as §1
# [4] = tested on: Mus musculus; assay: Effect on Ugt1a9 gene expression in male PXR-humanized mouse liver at 500 mg/kg for 7 to 14 days dosed through vitamin E-deficient base diet by qPCR method; type: ADME, organism-based; settings: in vivo, po; outline: as §1
# [5] = tested on: Mus musculus; assay: Effect on Ugt1a10 gene expression in male PXR null mouse liver at 500 mg/kg for 7 to 14 days dosed through vitamin E-deficient base diet by qPCR method; type: ADME, organism-based; settings: in vivo, po; outline: as §1
# [6] = tested on: Mus musculus; assay: Effect on Ugt2b34 gene expression in wild type mouse liver at 500 mg/kg for 7 to 14 days dosed through vitamin E-deficient base diet by qPCR method; type: ADME, organism-based; settings: in vivo, po; outline: as §1
# [7] = tested on: Cyp2b10; assay: Induction of Cyp2b10 gene expression in wild type mouse liver at 500 mg/kg for 7 to 14 days dosed through vitamin E-deficient base diet by qPCR method; type: ADME, organism-based; settings: po, read-out: FC; outline: as §1
# [8] = tested on: Mus musculus; assay: Reduction in Cyp4a10 gene expression in PXR-humanized mouse liver at 500 mg/kg for 7 to 14 days dosed through vitamin E-deficient base diet by qPCR method; type: ADME, organism-based; settings: in vivo, po
# Outline: (§2)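 Male mice (wild-type, Pxr-null, hPXR; NCI-bred) on vitamin E-deficient diet from 3 weeks of age; at 8 weeks half switched to same base diet supplemented with 500 mg/kg DL-α-tocopheryl acetate, rest kept deficient. Livers harvested at 9 and 10 weeks. qPCR: 25 ng cDNA, 150 nM each primer, SYBR Green, triplicate; comparative Ct vs β-actin; fold change enriched vs deficient diet; mean ± SEM, two-tailed unpaired t-test.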
# [9] = tested on: Cyp2c55; assay: Induction of Cyp2c55 gene expression in male PXR null mouse liver at 500 mg/kg for 7 to 14 days dosed through vitamin E-deficient base diet by qPCR method; type: ADME, organism-based; settings: po, read-out: FC; outline: as §1
# [10] = tested on: Cyp2c55; assay: Induction of Cyp2c55 gene expression in male PXR-humanized mouse liver at 500 mg/kg for 7 to 14 days dosed through vitamin E-deficient base diet by qPCR method; type: ADME, organism-based; settings: po, read-out: FC; outline: as §1
# [11] = tested on: Cyp2c37; assay: Induction of Cyp2c37 gene expression in male PXR-humanized mouse liver at 500 mg/kg for 7 to 14 days dosed through vitamin E-deficient base diet by qPCR method; type: ADME, organism-based; settings: po, read-out: FC; outline: as §1
# [12] = tested on: Mus musculus; assay: Induction of Cyp2c39 gene expression in wild type mouse liver at 500 mg/kg for 7 to 14 days dosed through vitamin E-deficient base diet by qPCR method; type: ADME, organism-based; settings: in vivo, po; outline: as §1
# [13] = tested on: Mus musculus; assay: Drug metabolism in male PXR-humanized mouse assessed as urinary alpha-carboxyethylhydroxychroman glycine level at 500 mg/kg for 7 to 14 days dosed through vitamin E-deficient base diet by UPLC-ESI-QTOFMS method based metabolomics analysis; type: ADME, organism-based, Urine; settings: in vivo, po
# [14] = tested on: Mus musculus; assay: Drug metabolism in male wild type mouse assessed as urinary alpha-carboxyethylhydroxychroman glucuronide level at 500 mg/kg for 7 to 14 days dosed through vitamin E-deficient base diet by UPLC-ESI-QTOFMS method based metabolomics analysis; type: ADME, organism-based, Urine; settings: in vivo, po
# [15] = tested on: Mus musculus; assay: Drug metabolism in male PXR-humanized mouse assessed as urinary alpha-carboxyethylhydroxychroman glucuronide level at 500 mg/kg for 7 to 14 days dosed through vitamin E-deficient base diet by UPLC-ESI-QTOFMS method based metabolomics analysis; type: ADME, organism-based, Urine; settings: in vivo, po
# Outline: (§3)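 Male mice from three weeks of age on vitamin E deficient diet; at eight weeks, 24 h predose urine in metabolic cages, then half switched to the same diet supplemented with 500 mg/kg DL-α-tocopheryl acetate. 24 h urine collected at nine and 10 weeks. Urinary metabolites quantitated by UPLC-MRM on triple-quadrupole MS against authentic standards and calibration curves, normalized to urinary creatinine (µmol/mmol creatinine); mean ± SEM, two-tailed unpaired t-test.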
# [16] = tested on: Mus musculus; assay: Drug metabolism in male PXR-humanized mouse assessed as urinary alpha-carboxymethylbutylhydroxychroman glucuronide level at 500 mg/kg for 7 to 14 days dosed through vitamin E-deficient base diet by UPLC-ESI-QTOFMS method based metabolomics analysis; type: ADME, organism-based, Urine; settings: in vivo, po; outline: as §3
# [17] = tested on: Mus musculus; assay: Induction of Cyp2c39 gene expression in male PXR null mouse liver at 500 mg/kg for 7 to 14 days dosed through vitamin E-deficient base diet by qPCR method; type: ADME, organism-based; settings: in vivo, po; outline: as §1
# [18] = tested on: Mus musculus; assay: Effect on Ugt1a1 gene expression in wild type mouse liver at 500 mg/kg for 7 to 14 days dosed through vitamin E-deficient base diet by qPCR method; type: ADME, organism-based; settings: in vivo, po; outline: as §1
# [19] = tested on: Mus musculus; assay: Effect on Ugt1a6a gene expression in wild type mouse liver at 500 mg/kg for 7 to 14 days dosed through vitamin E-deficient base diet by qPCR method; type: ADME, organism-based; settings: in vivo, po; outline: as §1
# [20] = tested on: Mus musculus; assay: Effect on Ugt1a6a gene expression in male PXR-humanized mouse liver at 500 mg/kg for 7 to 14 days dosed through vitamin E-deficient base diet by qPCR method; type: ADME, organism-based; settings: in vivo, po; outline: as §1
# [21] = tested on: Mus musculus; assay: Effect on Ugt1a6b gene expression in male PXR null mouse liver at 500 mg/kg for 7 to 14 days dosed through vitamin E-deficient base diet by qPCR method; type: ADME, organism-based; settings: in vivo, po; outline: as §1
# [22] = tested on: Mus musculus; assay: Effect on Ugt1a6b gene expression in male PXR-humanized mouse liver at 500 mg/kg for 7 to 14 days dosed through vitamin E-deficient base diet by qPCR method; type: ADME, organism-based; settings: in vivo, po; outline: as §1
# [23] = tested on: Mus musculus; assay: Induction of Cyp3a11 gene expression in male wild type mouse liver at 500 mg/kg for 7 to 14 days dosed through vitamin E-deficient base diet by qPCR method; type: ADME, organism-based; settings: in vivo, po; outline: as §2
# [24] = tested on: Mus musculus; assay: Induction of Cyp4f13 gene expression in male PXR-humanized mouse liver at 500 mg/kg for 7 to 14 days dosed through vitamin E-deficient base diet by qPCR method; type: ADME, organism-based; settings: in vivo, po; outline: as §2
# [25] = tested on: Mus musculus; assay: Induction of Cyp4f14 gene expression in wild type mouse liver at 500 mg/kg for 7 to 14 days dosed through vitamin E-deficient base diet by qPCR method; type: ADME, organism-based; settings: in vivo, po; outline: as §2
# [26] = tested on: Mus musculus; assay: Induction of Cyp4f16 gene expression in male PXR-humanized mouse liver at 500 mg/kg for 7 to 14 days dosed through vitamin E-deficient base diet by qPCR method; type: ADME, organism-based; settings: in vivo, po; outline: as §2
# [27] = tested on: Mus musculus; assay: Induction of Cyp4f16 gene expression in male PXR null mouse liver at 500 mg/kg for 7 to 14 days dosed through vitamin E-deficient base diet by qPCR method; type: ADME, organism-based; settings: in vivo, po; outline: as §2
# [28] = tested on: Mus musculus; assay: Induction of Cyp4f18 gene expression in male PXR-humanized mouse liver at 500 mg/kg for 7 to 14 days dosed through vitamin E-deficient base diet by qPCR method; type: ADME, organism-based; settings: in vivo, po; outline: as §2
# [29] = tested on: Mus musculus; assay: Induction of Cyp4f18 gene expression in male PXR null mouse liver at 500 mg/kg for 7 to 14 days dosed through vitamin E-deficient base diet by qPCR method; type: ADME, organism-based; settings: in vivo, po; outline: as §2
structure (smiles),measurement,setting,value
CC(=O)Oc1c(C)c(C)c2c(c1C)CCC(C)(CCCC(C)CCCC(C)CCCC(C)C)O2 (racemic) [alpha-TOCHOPHERYL ACETATE],Activity,[1],Not Active
same,Activity,[2],Not Active
same,Activity,[3],Not Active
same,Activity,[4],Not Active
same,Activity,[5],Not Active
same,Activity,[6],Not Active
same,fold induction,[7],7.3
same,fold change (FC),[8],2.4
same,fold induction,[9],2.2
same,fold induction,[10],2.9
same,fold induction,[11],2
same,Activity,[12],Not Active
same,Drug metabolism,[13],metabolite_detected
same,Drug metabolism,[14],metabolite_detected
same,Drug metabolism,[15],metabolite_detected
same,Drug metabolism,[16],metabolite_detected
same,Activity,[17],Not Active
same,Activity,[18],Not Active
same,Activity,[19],Not Active
same,Activity,[20],Not Active
same,Activity,[21],Not Active
same,Activity,[22],Not Active
same,Activity,[23],Active
same,Activity,[24],Not Active
same,Activity,[25],Not Active
same,Activity,[26],Not Active
same,Activity,[27],Not Active
same,Activity,[28],Not Active
same,Activity,[29],Not Active
